Source: ChEMBL document CHEMBL3352208, “Semisynthetic analogues of toxiferine I and their pharmacological properties at α7 nAChRs, muscle-type nAChRs, and the allosteric binding site of muscarinic M2 receptors” (J Nat Prod, 2014)

Experiments:
[1] = target: T1, Muscarinic acetylcholine receptor M2 (Sus scrofa, UniProt P06199); assay: Displacement of [3H]NMS from pig muscarinic M2 receptor after 120 mins by liquid scintillation counting
T1 sequence (P06199 whole entry): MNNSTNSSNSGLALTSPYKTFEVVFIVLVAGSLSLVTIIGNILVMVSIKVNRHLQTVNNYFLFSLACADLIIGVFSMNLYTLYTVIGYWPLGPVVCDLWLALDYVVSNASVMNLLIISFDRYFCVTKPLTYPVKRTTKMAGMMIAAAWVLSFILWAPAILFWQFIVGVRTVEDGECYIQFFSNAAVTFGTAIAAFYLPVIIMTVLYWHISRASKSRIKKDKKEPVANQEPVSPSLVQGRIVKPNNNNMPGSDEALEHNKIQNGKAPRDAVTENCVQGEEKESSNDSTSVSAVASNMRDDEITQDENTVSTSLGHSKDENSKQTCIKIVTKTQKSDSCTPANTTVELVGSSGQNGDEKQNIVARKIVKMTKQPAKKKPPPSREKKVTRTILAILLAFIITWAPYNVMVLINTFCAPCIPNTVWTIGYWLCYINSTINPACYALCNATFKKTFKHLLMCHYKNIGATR

[2] = Displacement of [3H]epibatidine from Torpedo californica muscle-type nAChR after 90 mins by liquid scintillation counting; type: tissue-based, Tetronarce californica
How it was run: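 Torpedo californica electric organ membranes, homogenised and washed in HSS, 60−70 μg per sample. Incubated with (±)-[3H]epibatidine for 90 min at 22 °C; (−)-nicotine defined nonspecific binding. Filtered through PEI-soaked GF/B filters and counted by scintillation. […] Mean ± SEM of 3–5 experiments.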

[3] = target: T2, Neuronal acetylcholine receptor subunit alpha-7 (Homo sapiens, UniProt P36544); assay: Antagonist activity at human alpha7 nAChR expressed in GH3 cells by Ca2+/Fluo-4 assay; type: cell-based
[4] = target: T2, Neuronal acetylcholine receptor subunit alpha-7; assay: Ratio of toxiferine-I IC50 to compound IC50 for human alpha7 nAChR expressed in GH3 cells by Ca2+/Fluo-4 assay; type: cell-based

T2 sequence (P36544 whole entry): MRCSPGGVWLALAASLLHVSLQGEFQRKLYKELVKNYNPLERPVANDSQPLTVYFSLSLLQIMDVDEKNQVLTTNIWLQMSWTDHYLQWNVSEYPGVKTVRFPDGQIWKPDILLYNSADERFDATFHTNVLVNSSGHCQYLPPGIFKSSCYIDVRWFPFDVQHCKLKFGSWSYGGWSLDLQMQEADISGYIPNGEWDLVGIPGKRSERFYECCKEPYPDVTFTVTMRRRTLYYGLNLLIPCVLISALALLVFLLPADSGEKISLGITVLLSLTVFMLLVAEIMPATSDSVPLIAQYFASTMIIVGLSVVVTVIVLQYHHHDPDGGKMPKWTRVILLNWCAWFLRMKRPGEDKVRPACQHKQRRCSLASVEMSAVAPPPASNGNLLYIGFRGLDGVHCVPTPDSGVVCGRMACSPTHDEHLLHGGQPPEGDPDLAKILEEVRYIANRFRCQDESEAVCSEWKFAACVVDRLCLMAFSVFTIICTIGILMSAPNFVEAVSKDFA

| SMILES | EC50 [1] | Ki [2] | IC50 ([3]; read-out: IC50) | IC50 ([3]; read-out: pIC50 (converted)) | Ratio IC50 [4] |
| --- | --- | --- | --- | --- | --- |
| C=CC[N+]12CC[C@@]34c5ccccc5N5[C@@H]6OC=C7C[N+]8(CC=C)CC[C@]9%10c%11ccccc%11N([C@@H]%11OCC=C(C1)[C@H](C[C@@H]32)[C@@H]%11[C@H]54)[C@H]9[C@H]6[C@H]7C[C@@H]%108 (some centres not stated) | 11 nM | 1500 nM |  |  |  |
| C1=C2CN3CC[C@]45c6ccccc6N6[C@@H]7OCC=C8CN9CC[C@]%10%11c%12ccccc%12N([C@H](OC1)[C@@H]([C@H]64)[C@H]2C[C@H]35)[C@H]%10[C@H]7[C@H]8C[C@H]9%11 [CARACURINE V] | 436 nM | > 100000 nM |  |  |  |
| CC[C@@H]1C[N+]2(C)CC[C@@]34c5ccccc5N5/C=C6/[C@H]7C[C@H]8[C@@]9(CC[N+]8(C)C[C@H]7CCO)c7ccccc7N(/C=C(/[C@H]1C[C@@H]32)[C@H]54)[C@@H]69 (some centres not stated) | 320 nM | 455 nM | 590 nM | 603 nM | 10 |
| CC[C@@H]1C[N+]2(Cc3ccc([N+](=O)[O-])cc3)CC[C@@]34c5ccccc5N5/C=C6/[C@H]7C[C@H]8[C@@]9(CC[N+]8(Cc8ccc([N+](=O)[O-])cc8)C[C@H]7CCO)c7ccccc7N(/C=C(/[C@H]1C[C@@H]32)[C@H]54)[C@@H]69 (some centres not stated) | 32 nM | 290 nM | 4200 nM | 4170 nM |  |
| C[N+]12CC[C@@]34c5ccccc5N5/C=C6/[C@H]7C[C@H]8[C@@]9(CC[N+]8(C)C/C7=C/CO)c7ccccc7N(/C=C(/[C@@H](C[C@@H]31)/C(=C\CO)C2)[C@H]54)[C@@H]69 (some centres not stated) | 96 nM | 14 nM |  |  |  |
| CC[C@@H]1C[N+]2(C)CC[C@@]34c5ccccc5N5/C=C6/[C@H]7C[C@H]8[C@@]9(CC[N+]8(C)C[C@H]7CC)c7ccccc7N(/C=C(/[C@H]1C[C@@H]32)[C@H]54)[C@@H]69 (some centres not stated) | 260 nM | 150 nM | 820 nM | 813 nM | 10 |
| C=CC[N+]12CC[C@@]34c5ccccc5N5/C=C6/[C@H]7C[C@H]8[C@@]9(CC[N+]8(CC=C)C[C@H]7CCO)c7ccccc7N(/C=C(/[C@@H](C[C@@H]31)[C@H](CC)C2)[C@H]54)[C@@H]69 (some centres not stated) | 12 nM | 250 nM | 3100 nM | 3160 nM |  |
| CC[C@@H]1CN2CC[C@@]34c5ccccc5N5/C=C6/[C@H]7C[C@@H]8N(CC[C@@]89c8ccccc8N(/C=C(/[C@H]1C[C@H]23)[C@H]54)[C@@H]69)C[C@H]7CCO | 410 nM | 390 nM | 2200 nM | 2340 nM |  |
| CC[C@@H]1C[N+]2(Cc3ccc([N+](=O)[O-])cc3)CC[C@@]34c5ccccc5N5/C=C6/[C@H]7C[C@H]8[C@@]9(CC[N+]8(Cc8ccc([N+](=O)[O-])cc8)C[C@H]7CC)c7ccccc7N(/C=C(/[C@H]1C[C@@H]32)[C@H]54)[C@@H]69 (some centres not stated) | 49 nM | 81.9 nM | 21000 nM | 21400 nM |  |
| C[N+]12CC[C@@]34c5ccccc5N5[C@@H]6OC=C7C[N+]8(C)CC[C@]9%10c%11ccccc%11N([C@@H]%11OCC=C(C1)[C@H](C[C@@H]32)[C@@H]%11[C@H]54)[C@H]9[C@H]6[C@H]7C[C@@H]%108 (some centres not stated) | 8 nM | 5200 nM |  |  |  |
| C=CC[N+]12CC[C@@]34c5ccccc5N5/C=C6/[C@H]7C[C@H]8[C@@]9(CC[N+]8(CC=C)C[C@H]7CC)c7ccccc7N(/C=C(/[C@@H](C[C@@H]31)[C@H](CC)C2)[C@H]54)[C@@H]69 (some centres not stated) | 36 nM | 75.1 nM |  |  |  |
| C=CC[N@@+]12CC[C@@]34c5ccccc5N5/C=C6/[C@H]7C[C@H]8[C@@]9(CC[N@@+]8(CC=C)C/C7=C/CO)c7ccccc7N(/C=C(/[C@@H](C[C@@H]31)/C(=C\CO)C2)[C@H]54)[C@@H]69 [ALCURONIUM] | 2 nM | 234 nM |  |  |  |
| CC[C@@H]1CN2CC[C@@]34c5ccccc5N5/C=C6/[C@H]7C[C@@H]8N(CC[C@@]89c8ccccc8N(/C=C(/[C@H]1C[C@H]23)[C@H]54)[C@@H]69)C[C@H]7CC | 500 nM | 669 nM | 3300 nM | 3310 nM |  |
